ChEMBL document CHEMBL4257452, “A mini-library system to investigate non-essential residues of lipid-phosphatidylserine (PS) binding peptide-peptoid hybrid PPS1” (Medchemcomm, 2017)
Calls of active or inactive are those of the source. The rule behind the calls is not given here. Starred links: 1 amine or outer side, 2 acyl side, 3 side chain; linkers in the order of their positions; H or OH if unused. Positions of bridges follow the written chain, without caps; N, C: chain ends. Non-standard residues stand in square brackets, D forms with d. Residues, ends and D or L forms follow the SMILES beside them. Chains are numbered I, II in the order given. N(3,4-(MeO)2phenethyl)Gly = COc1ccc(CCNCC(=O)O)cc1OC; Gly(N-piperonyl) = O=C(O)CNCc1ccc2c(c1)OCO2; N(4-MeOBn)Gly = COc1ccc(CNCC(=O)O)cc1; N(CH2CH2NHAc)Gly = CC(=O)NCCNCC(=O)O; X3 = CC(c1ccccc1)N(CC(=O)[*:2])[*:1]; N(4-MeBn)Gly = Cc1ccc(CNCC(=O)O)cc1; N(isopentyl)Gly = CC(C)CCNCC(=O)O; NFurfurylGly = O=C(O)CNCc1ccco1; X7 = O=C(CN(c1nccs1)[*:1])[*:2]; X6 = CCC(C)N(CC(=O)[*:2])[*:1]; NAllylGly = C=CCNCC(=O)O; NcPrGly = O=C(O)CNC1CC1; Nme = COCCNCC(=O)O; Sar = CNCC(=O)O

Tested on: HCC4017
Assay: Cytotoxicity against human HCC4017 cells assessed as reduction in cell viability at 20 uM after 24 hrs by MTS assay
Type: functional, cell-based
In short: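 HCC4017 cells (RPMI, 5% FBS) and HBEC-3KT normal lung cells (KSFM with recombinant human EGF and bovine pituitary extract) were plated at 10 000 cells/well in triplicate and left to adhere overnight. They were exposed to 1 or 20 μM compound for 24 h. MTS reagent was then added for 2 h and absorbance read at 490 nm. Viability is % of untreated control wells.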

| Compound | Activity |
| --- | --- |
| COc1ccc(CN(CC(=O)N(CCc2ccc(OC)c(OC)c2)CC(=O)NC(CCCCN)C(=O)NC(CCCCN)C(=O)NC(CCSC)C(=O)NCCCCC(NC(=O)C(CCSC)NC(=O)C(CCCCN)NC(=O)C(CCCCN)NC(=O)CN(CCc2ccc(OC)c(OC)c2)C(=O)CN(Cc2ccc(OC)cc2)C(=O)CN(C(=O)CN(Cc2ccc3c(c2)OCO3)C(=O)CNC(C)c2ccccc2)C(C)c2ccccc2)C(N)=O)C(=O)CN(C(=O)CN(Cc2ccc3c(c2)OCO3)C(=O)CNC(C)c2ccccc2)C(C)c2ccccc2)cc1 (stereo not drawn) (I: H-[X3][Gly(N-piperonyl)][X3][N(4-MeOBn)Gly][N(3,4-(MeO)2phenethyl)Gly]KKMK-NH2 / II: H-[X3][Gly(N-piperonyl)][X3][N(4-MeOBn)Gly][N(3,4-(MeO)2phenethyl)Gly]KKM; amide I:9-II:C; configuration not given here) | Active |
| COc1ccc(CN(CC(=O)N(CC(=O)NC(CCCCN)C(=O)NC(CCCCN)C(=O)NC(CCSC)C(=O)NCCCCC(NC(=O)C(CCSC)NC(=O)C(CCCCN)NC(=O)C(CCCCN)NC(=O)CN(Cc2ccc(C)cc2)C(=O)CN(Cc2ccc(OC)cc2)C(=O)CN(C(=O)CN(Cc2ccc3c(c2)OCO3)C(=O)CNC(C)c2ccccc2)C(C)c2ccccc2)C(N)=O)Cc2ccc(C)cc2)C(=O)CN(C(=O)CN(Cc2ccc3c(c2)OCO3)C(=O)CNC(C)c2ccccc2)C(C)c2ccccc2)cc1 (stereo not drawn) (I: H-[X3][Gly(N-piperonyl)][X3][N(4-MeOBn)Gly][N(4-MeBn)Gly]KKMK-NH2 / II: H-[X3][Gly(N-piperonyl)][X3][N(4-MeOBn)Gly][N(4-MeBn)Gly]KKM; amide I:9-II:C; configuration not given here) | Active |
| COc1ccc(CN(CC(=O)NC(CCCCN)C(=O)NC(CCCCN)C(=O)NC(CCSC)C(=O)NCCCCC(NC(=O)C(CCSC)NC(=O)C(CCCCN)NC(=O)C(CCCCN)NC(=O)CN(Cc2ccc(OC)cc2)C(=O)CN(Cc2ccc(OC)cc2)C(=O)CN(C(=O)CN(Cc2ccc3c(c2)OCO3)C(=O)CNC(C)c2ccccc2)C(C)c2ccccc2)C(N)=O)C(=O)CN(Cc2ccc(OC)cc2)C(=O)CN(C(=O)CN(Cc2ccc3c(c2)OCO3)C(=O)CNC(C)c2ccccc2)C(C)c2ccccc2)cc1 (stereo not drawn) (I: H-[X3][Gly(N-piperonyl)][X3][N(4-MeOBn)Gly][N(4-MeOBn)Gly]KKMK-NH2 / II: H-[X3][Gly(N-piperonyl)][X3][N(4-MeOBn)Gly][N(4-MeOBn)Gly]KKM; amide I:9-II:C; configuration not given here) | Active |
| COc1ccc(CN(CC(=O)N(CCNC(C)=O)CC(=O)NC(CCCCN)C(=O)NC(CCCCN)C(=O)NC(CCSC)C(=O)NCCCCC(NC(=O)C(CCSC)NC(=O)C(CCCCN)NC(=O)C(CCCCN)NC(=O)CN(CCNC(C)=O)C(=O)CN(Cc2ccc(OC)cc2)C(=O)CN(C(=O)CN(Cc2ccc3c(c2)OCO3)C(=O)CNC(C)c2ccccc2)C(C)c2ccccc2)C(N)=O)C(=O)CN(C(=O)CN(Cc2ccc3c(c2)OCO3)C(=O)CNC(C)c2ccccc2)C(C)c2ccccc2)cc1 (stereo not drawn) (I: H-[X3][Gly(N-piperonyl)][X3][N(4-MeOBn)Gly][N(CH2CH2NHAc)Gly]KKMK-NH2 / II: H-[X3][Gly(N-piperonyl)][X3][N(4-MeOBn)Gly][N(CH2CH2NHAc)Gly]KKM; amide I:9-II:C; configuration not given here) | Active |
| COc1ccc(CN(CC(=O)N(CCC(C)C)CC(=O)NC(CCCCN)C(=O)NC(CCCCN)C(=O)NC(CCSC)C(=O)NCCCCC(NC(=O)C(CCSC)NC(=O)C(CCCCN)NC(=O)C(CCCCN)NC(=O)CN(CCC(C)C)C(=O)CN(Cc2ccc(OC)cc2)C(=O)CN(C(=O)CN(Cc2ccc3c(c2)OCO3)C(=O)CNC(C)c2ccccc2)C(C)c2ccccc2)C(N)=O)C(=O)CN(C(=O)CN(Cc2ccc3c(c2)OCO3)C(=O)CNC(C)c2ccccc2)C(C)c2ccccc2)cc1 (stereo not drawn) (I: H-[X3][Gly(N-piperonyl)][X3][N(4-MeOBn)Gly][N(isopentyl)Gly]KKMK-NH2 / II: H-[X3][Gly(N-piperonyl)][X3][N(4-MeOBn)Gly][N(isopentyl)Gly]KKM; amide I:9-II:C; configuration not given here) | Active |
| C=CCN(CC(=O)NC(CCCCN)C(=O)NC(CCCCN)C(=O)NC(CCSC)C(=O)NCCCCC(NC(=O)C(CCSC)NC(=O)C(CCCCN)NC(=O)C(CCCCN)NC(=O)CN(CC=C)C(=O)CN(Cc1ccc(OC)cc1)C(=O)CN(C(=O)CN(Cc1ccc2c(c1)OCO2)C(=O)CNC(C)c1ccccc1)C(C)c1ccccc1)C(N)=O)C(=O)CN(Cc1ccc(OC)cc1)C(=O)CN(C(=O)CN(Cc1ccc2c(c1)OCO2)C(=O)CNC(C)c1ccccc1)C(C)c1ccccc1 (stereo not drawn) (I: H-[X3][Gly(N-piperonyl)][X3][N(4-MeOBn)Gly][NAllylGly]KKMK-NH2 / II: H-[X3][Gly(N-piperonyl)][X3][N(4-MeOBn)Gly][NAllylGly]KKM; amide I:9-II:C; configuration not given here) | Active |
| COc1ccc(CN(CC(=O)N(CC(=O)NC(CCCCN)C(=O)NC(CCCCN)C(=O)NC(CCSC)C(=O)NCCCCC(NC(=O)C(CCSC)NC(=O)C(CCCCN)NC(=O)C(CCCCN)NC(=O)CN(Cc2ccco2)C(=O)CN(Cc2ccc(OC)cc2)C(=O)CN(C(=O)CN(Cc2ccc3c(c2)OCO3)C(=O)CNC(C)c2ccccc2)C(C)c2ccccc2)C(N)=O)Cc2ccco2)C(=O)CN(C(=O)CN(Cc2ccc3c(c2)OCO3)C(=O)CNC(C)c2ccccc2)C(C)c2ccccc2)cc1 (stereo not drawn) (I: H-[X3][Gly(N-piperonyl)][X3][N(4-MeOBn)Gly][NFurfurylGly]KKMK-NH2 / II: H-[X3][Gly(N-piperonyl)][X3][N(4-MeOBn)Gly][NFurfurylGly]KKM; amide I:9-II:C; configuration not given here) | Active |
| COc1ccc(CN(CC(=O)N(CC(=O)NC(CCCCN)C(=O)NC(CCCCN)C(=O)NC(CCSC)C(=O)NCCCCC(NC(=O)C(CCSC)NC(=O)C(CCCCN)NC(=O)C(CCCCN)NC(=O)CN(C(=O)CN(Cc2ccc(OC)cc2)C(=O)CN(C(=O)CN(Cc2ccc3c(c2)OCO3)C(=O)CNC(C)c2ccccc2)C(C)c2ccccc2)C2CC2)C(N)=O)C2CC2)C(=O)CN(C(=O)CN(Cc2ccc3c(c2)OCO3)C(=O)CNC(C)c2ccccc2)C(C)c2ccccc2)cc1 (stereo not drawn) (I: H-[X3][Gly(N-piperonyl)][X3][N(4-MeOBn)Gly][NcPrGly]KKMK-NH2 / II: H-[X3][Gly(N-piperonyl)][X3][N(4-MeOBn)Gly][NcPrGly]KKM; amide I:9-II:C; configuration not given here) | Active |
| COCCN(CC(=O)NC(CCCCN)C(=O)NC(CCCCN)C(=O)NC(CCSC)C(=O)NCCCCC(NC(=O)C(CCSC)NC(=O)C(CCCCN)NC(=O)C(CCCCN)NC(=O)CN(CCOC)C(=O)CN(Cc1ccc(OC)cc1)C(=O)CN(C(=O)CN(Cc1ccc2c(c1)OCO2)C(=O)CNC(C)c1ccccc1)C(C)c1ccccc1)C(N)=O)C(=O)CN(Cc1ccc(OC)cc1)C(=O)CN(C(=O)CN(Cc1ccc2c(c1)OCO2)C(=O)CNC(C)c1ccccc1)C(C)c1ccccc1 (stereo not drawn) (I: H-[X3][Gly(N-piperonyl)][X3][N(4-MeOBn)Gly][Nme]KKMK-NH2 / II: H-[X3][Gly(N-piperonyl)][X3][N(4-MeOBn)Gly][Nme]KKM; amide I:9-II:C; configuration not given here) | Active |
| COc1ccc(CN(CC(=O)N(C)CC(=O)NC(CCCCN)C(=O)NC(CCCCN)C(=O)NC(CCSC)C(=O)NCCCCC(NC(=O)C(CCSC)NC(=O)C(CCCCN)NC(=O)C(CCCCN)NC(=O)CN(C)C(=O)CN(Cc2ccc(OC)cc2)C(=O)CN(C(=O)CN(Cc2ccc3c(c2)OCO3)C(=O)CNC(C)c2ccccc2)C(C)c2ccccc2)C(N)=O)C(=O)CN(C(=O)CN(Cc2ccc3c(c2)OCO3)C(=O)CNC(C)c2ccccc2)C(C)c2ccccc2)cc1 (stereo not drawn) (I: H-[X3][Gly(N-piperonyl)][X3][N(4-MeOBn)Gly][Sar]KKMK-NH2 / II: H-[X3][Gly(N-piperonyl)][X3][N(4-MeOBn)Gly][Sar]KKM; amide I:9-II:C; configuration not given here) | Active |
| COc1ccc(CN(CC(=O)N(CC(=O)NC(CCCCN)C(=O)NC(CCCCN)C(=O)NC(CCSC)C(=O)NCCCCC(NC(=O)C(CCSC)NC(=O)C(CCCCN)NC(=O)C(CCCCN)NC(=O)CN(C(=O)CN(Cc2ccc(OC)cc2)C(=O)CN(C(=O)CN(Cc2ccc3c(c2)OCO3)C(=O)CNC(C)c2ccccc2)C(C)c2ccccc2)C(C)c2ccccc2)C(N)=O)C(C)c2ccccc2)C(=O)CN(C(=O)CN(Cc2ccc3c(c2)OCO3)C(=O)CNC(C)c2ccccc2)C(C)c2ccccc2)cc1 (stereo not drawn) (I: H-[X3][Gly(N-piperonyl)][X3][N(4-MeOBn)Gly][X3]KKMK-NH2 / II: H-[X3][Gly(N-piperonyl)][X3][N(4-MeOBn)Gly][X3]KKM; amide I:9-II:C; configuration not given here) | Active |
| CCC(C)N(CC(=O)NC(CCCCN)C(=O)NC(CCCCN)C(=O)NC(CCSC)C(=O)NCCCCC(NC(=O)C(CCSC)NC(=O)C(CCCCN)NC(=O)C(CCCCN)NC(=O)CN(C(=O)CN(Cc1ccc(OC)cc1)C(=O)CN(C(=O)CN(Cc1ccc2c(c1)OCO2)C(=O)CNC(C)c1ccccc1)C(C)c1ccccc1)C(C)CC)C(N)=O)C(=O)CN(Cc1ccc(OC)cc1)C(=O)CN(C(=O)CN(Cc1ccc2c(c1)OCO2)C(=O)CNC(C)c1ccccc1)C(C)c1ccccc1 (stereo not drawn) (I: H-[X3][Gly(N-piperonyl)][X3][N(4-MeOBn)Gly][X6]KKMK-NH2 / II: H-[X3][Gly(N-piperonyl)][X3][N(4-MeOBn)Gly][X6]KKM; amide I:9-II:C; configuration not given here) | Active |
| COc1ccc(CN(CC(=O)N(CC(=O)NC(CCCCN)C(=O)NC(CCCCN)C(=O)NC(CCSC)C(=O)NCCCCC(NC(=O)C(CCSC)NC(=O)C(CCCCN)NC(=O)C(CCCCN)NC(=O)CN(C(=O)CN(Cc2ccc(OC)cc2)C(=O)CN(C(=O)CN(Cc2ccc3c(c2)OCO3)C(=O)CNC(C)c2ccccc2)C(C)c2ccccc2)c2nccs2)C(N)=O)c2nccs2)C(=O)CN(C(=O)CN(Cc2ccc3c(c2)OCO3)C(=O)CNC(C)c2ccccc2)C(C)c2ccccc2)cc1 (stereo not drawn) (I: H-[X3][Gly(N-piperonyl)][X3][N(4-MeOBn)Gly][X7]KKMK-NH2 / II: H-[X3][Gly(N-piperonyl)][X3][N(4-MeOBn)Gly][X7]KKM; amide I:9-II:C; configuration not given here) | Active |
